Measured values from the EternaBench riboswitch data.

Test system: MS2 coat protein
Experiment: apparent Kd, MS2 coat protein; higher = weaker binding; RNA-MaP array; tryptophan 2.4 mM where present
How it was run: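 Stalled E. coli RNA polymerase transcribed the designs on Illumina sequencing-chip clusters. SNAP-549-labelled MS2 coat protein was titrated from 0.7 or 1.5 nM, doubling to 3 µM, without and then with constant ligand, in 100 mM Tris-HCl pH 7.5, 80 mM KCl, 4 mM MgCl2, BSA, DTT, yeast tRNA and Tween-20. Per-cluster binding curves were fitted to green signal normalised to red-channel RNA signal and control-cluster median Fmax. The apparent Kd is the median of the filtered fits.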

[1] = designed as: ON switch for tryptophan, no ligand
[2] = ligand present: tryptophan, designed as: ON switch for tryptophan
[3] = designed as: OFF switch for tryptophan, no ligand
[4] = ligand present: tryptophan, designed as: OFF switch for tryptophan

| Sequence | apparent Kd [1] | apparent Kd [2] | apparent Kd [3] | apparent Kd [4] |
| --- | --- | --- | --- | --- |
| UUUAUUAUUGACUCGUUUUGGUAUUAAGAACGAGGACCGGUACGGCCGCCACUCGUGAUAUACAUGAGGAUCACCCAUGUUAGCA | 15.1 nM | 15.5 nM |  |  |
| GUUAUAUGAAAACAUAUAACAGUGGGUGAACGAGGACCGGUACGGCCGCCACUCGGACAUGAGGAUCACCCAUGUCCAUGUGAAA |  |  | 15.8 nM | 41.4 nM |
| GGCUAGGUCUCGGCCGCCACUGCUACAUGAGGAUCACCCAUGUACCUGGGCGGUCGCUCCCUCGGCAGGACCGGGAGACAUUCGU |  |  | 9.97 nM | 23 nM |
| GGAUAGGACACGGCCGCCACUACCUAGGAUACUAGAAACAUUUCCUCACAUGAGGAUCACCCAUGUAGGACCGGGUGUCCUAUCG |  |  | 273 nM | 115 nM |
| CGUAGUAUCAGACAUGAGGAUCACCCAUGUCGAGGACCGGUACGGCCGCCACUCGGCAGUUUGCGUCCUCAGGUACUCCAGGUAA |  |  | 15.9 nM | 18.8 nM |
| AACAUACAGUUUUAGGUGGAUAUAAGGCGGCGAGGACCGGUACGGCCGCCACUCGCGUACAUGAGGAUCACCCAUGUCUGAAGCU | 60.3 nM | 46.5 nM |  |  |
| UCUGUUUGCUUUGUUUGUUUCUUCUUUGAGCGAGGACCGGUACGGCCGCCACUCGGGUUACAUGAGGAUCACCCAUGUGGUUUCU | 98.9 nM | 57.8 nM |  |  |
| UCGUGUCUAUUGGUUUAGCUUUAAUCGUUACGAGGACCGGUACGGCCGCCACUCGAUUUAACAUGAGGAUCACCCAUGUACUCUC |  |  | 19 nM | 21.2 nM |
| AUCAUAAUAGCCUCGUGUAAUUAAAUGGAACGAGGACCGGUACGGCCGCCACUCGAUAUAAACAUGAGGAUCACCCAUGUAAGCA |  |  | 65.5 nM | 58.3 nM |
| AAUUCAAUUUUCUUGAUGUAUUAUAUAUUUCGAGGACCGGUACGGCCGCCACUCGUUAAUUACAUGAGGAUCACCCAUGUUAGCU |  |  | 16.8 nM | 14 nM |
| GGUUGGUCCUCACAUGAGGAUCACCCAUGUCGAGGACCGGUACGGCCGCCACUCGAUUGUACCAGGGCUUAAGAGCCUAUGAGCA |  |  | 11.1 nM | 8.44 nM |
| AAACUUCGCAUAGGAAAACUAUGUGAAGAUCGAGGACCGGUACGGCCGCCACUCGUCCUCAACAUGAGGAUCACCCAUGUAAUAA |  |  | 21.1 nM | 30 nM |
| UAAGUUAGGGCGGCCGCCACUCGAACAUGAGGAUCACCCAUGUAAAUUAAUUAAAGGACAUGAAUGAGGACCGGGCCAAGUUAGA | 15.7 nM | 13.4 nM |  |  |
| AUAAAUGGGUUAAUUAGUUUUAGGUCCAGUCGAGGACCGGUACGGCCGCCACUCGUCCCAAGUUACAUGAGGAUCACCCAUGUUA |  |  | 46.6 nM | 67.5 nM |
| UAUAUAUACUCGGCCGCCACUGAGAGAGUCAUGUAAACAUGAGGAUCACCCAUGUAAUAUAUAUACAGGACCGGGAGUAUAUGAA |  |  | 15.3 nM | 13.6 nM |
| GGGAGAUAGGCGGCCGCCACUGAUUUUCAUAUAUAUAUAACAUGAGGAUCACCCAUGUAGAUAUACAGGACCGGGCCUAUUUUUU | 17.4 nM | 16.2 nM |  |  |
| CACGAAAGAUCGGCCGCCACUCAUGUUUCUUACAUGAGGAUCACCCAUGUAUUUUCUUUCUUUUAGAGGACCGGGAUCGAGCGUG | 40.8 nM | 18.4 nM |  |  |
| AAUACAGUGUCGGCCGCCACUGAAACAUGACAUGAGACAUGAGGAUCACCCAUGUACAUAAUAAACAGGACCGGGACCCAUGUAU | 37.9 nM | 15.5 nM |  |  |
| AGGUACGAAAACGUGGGUGAGUCGUACCAACGAGGACCGGUACGGCCGCCACUCGAAUAAACAUGAGGAUCACCCAUGUAAUAAU | 42.4 nM | 107 nM |  |  |
| GGACUCGUCACGGCCGCCACUGCGGUGGUGUGACAUGAGGAUCACCCAUGUUGUCAUGCGGCCCUUAGGACCGGGUGUCGCUUCC |  |  | 169 nM | 198 nM |
| AGAUUCGACACGGCCGCCACUCGUGACAGAUUUCGCAGUGGUCAACAUGAGGAUCACCCAUGUCUGAGGACCGGGUGUUGAGUCU |  |  | 33.5 nM | 474 nM |
